Runt-SMMHC FRET: inhibitors of human RUNX1 Runt domain binding to CBFb-SMMHC | inhibition, % at 20 µM | Q01196+Q13951 | Cerulean-Runt/Venus-CBFb-SMMHC FRET ratio 530/480, 1 h | 220,000 compounds, 0.74% hits | AID 1434;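 active = mean inhibition across duplicate retests at 20 µM reaching about 50%, limit read from the data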;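 also: inhibitors lower the FRET ratio by blocking Runt binding to CBFb-SMMHC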
RanGTP-Imp inh: inhibitors of RanGTP-importin-beta interaction, primary screen, biochemical, FRET, CFP-Ran, YFP-importin-beta, homogeneous | cell-free CFP-Ran/YFP-importin-beta FRET ratio | inhibition, % (no concentration beside the values) | 300,000 compounds, 1.1% hits | AID 2216;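 active = more than half of the replicate wells show a fall in the fluorescence ratio signal beyond about 16%, limit read from the data, passing the limit was not always enough; inconclusive = exactly half of the replicate wells pass the set limit; inactive = fewer than half of replicates pass the limit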
Tb hexokinase: blocks Trypanosoma brucei hexokinase 1 activity; 220,000 compounds, 0.11% hits; inhibition, % at 10 µM; recombinant TbHK1, G6PDH-coupled NADH A340;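 active = inhibition of 50% or more in the single-dose primary screen; inactive = inhibition below 50%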
Runt-CBFb FRET: Runt domain-CBFb interaction inhibition. Cerulean-Runt/Venus-CBFb FRET ratio 530/480, 1 h. Q01196+Q13951. inhibition, % at 20 µM. 220,000 compounds, 0.46% hits;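 active = inhibition over about 50% at 20 µM in the single-dose screen, limit read from the data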
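Schedule: protein complex preformed 1 h, compound exposure 1 h, room temperature, dark; test system: Cerulean-labeled Runt domain protein; amount: 100 nM per protein; buffer or medium: Tris 50 mM pH 7.5, KCl, K2SO4, 0.01% BSA; read-out: loss of energy transfer signal; detection: FRET fluorescence; controls: 5 µM unlabeled CBFb as full-inhibition high control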
Hck-Nef inh: human Hck-Nef kinase inhibition; Recombinant Hck-YEEI plus Nef, Z-Lyte FRET kinase assay; inhibition, % at 20 µM; 220,000 compounds, 0.68% hits;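 active = Hck-Nef kinase inhibition above about 50%, limit read from the data; inactive = inhibition below that limit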
Target sequence (P08631 whole entry, looked up): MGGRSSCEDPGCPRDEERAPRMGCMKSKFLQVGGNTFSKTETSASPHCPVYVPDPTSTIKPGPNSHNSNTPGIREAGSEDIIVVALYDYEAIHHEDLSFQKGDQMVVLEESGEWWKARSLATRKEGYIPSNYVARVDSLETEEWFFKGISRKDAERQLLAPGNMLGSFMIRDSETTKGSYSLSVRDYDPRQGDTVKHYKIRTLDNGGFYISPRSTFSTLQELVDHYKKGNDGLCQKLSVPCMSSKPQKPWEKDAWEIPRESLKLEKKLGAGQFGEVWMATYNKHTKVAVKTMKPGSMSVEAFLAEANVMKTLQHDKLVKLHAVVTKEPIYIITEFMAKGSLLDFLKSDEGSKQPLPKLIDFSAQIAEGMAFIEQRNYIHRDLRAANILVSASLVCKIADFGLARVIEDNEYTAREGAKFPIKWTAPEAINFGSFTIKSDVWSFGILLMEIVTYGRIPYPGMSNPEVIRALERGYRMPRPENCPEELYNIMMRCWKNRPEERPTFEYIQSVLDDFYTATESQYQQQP
G6PDH counter: Leuconostoc glucose-6-phosphate dehydrogenase inhibition, counter-screen | shares compounds with Tb hexokinase | purified G6PDH, NADH absorbance, 1 h | inhibition, % at 10 µM | 210 compounds, 7% hits;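 active = at least 50% inhibition in the glucose-6-phosphate dehydrogenase coupled counterscreen; inconclusive = no clear call, values can overlap the other calls; inactive = inhibition below 50%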
TbHK1 confirm: confirmation of Trypanosoma brucei hexokinase 1 inhibitors; inhibition, % at 10 µM; 210 compounds, 10% hits; shares compounds with Tb hexokinase; recombinant TbHK1, G6PDH-coupled NADH A340 absorbance; AID 2560;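 active = inhibition of at least 50% in both of the two screening runs; inconclusive = at least 50% in one run, below 50% in the other; inactive = inhibition below 50% in both runs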
Numbers stand for hits; n = inactive; u = inconclusive; x = no result shown; ! = repeats disagree. An excerpt weighted towards active compounds, which were near 1.9% of everything screened.

SMILES	Runt-SMMHC FRET	RanGTP-Imp inh	Tb hexokinase	Runt-CBFb FRET	Hck-Nef inh	others
Cc1cc(=O)oc(C)c1C(=O)NNC(=O)C1(C)CC1Br (stereo not drawn)	n	n	n	n	n
Cc1cccc(NC(=O)c2cc(S(=O)(=O)N3CCc4ccccc43)cn2C)c1C	x	n	x	x	x
CCCn1nc(NC(=O)CC(C)C)c2cc3ccccc3nc21	n	27	n	n	n
N#CC1=C(N)C(C#N)(C#N)C(c2ccncc2)C2CN(C(=O)OCc3ccccc3)CC=C12 (stereo not drawn)	n	n	n	n	n
COc1cccc(CNC(=O)c2ccc3nc[nH]c3c2)c1	n	n	67	n	n	G6PDH counter=n;TbHK1 confirm=n
CCOC(=O)c1c(NC(=O)C2COc3ccccc3O2)sc2c1CCN(Cc1ccccc1)C2 (stereo not drawn)	n	90	n	n	n
CCC(=O)N1CCc2cc(S(=O)(=O)CCC(=O)NCCC3=CCCCC3)ccc21	n	n	68	n	n	G6PDH counter=n;TbHK1 confirm=n
CC(Oc1cccc(Cl)c1)C(=O)Nc1cc(Cl)ccc1N1CCOCC1 (stereo not drawn)	x	n	x	x	x
COc1ccc(C(=O)c2sc3nc(-c4ccc(OC)cc4)ccc3c2N)cc1	n	23	n	n	n
CC(C)C[C@H](NC(=O)N1CCn2c1nc1ccccc12)C(=O)NCc1ccccc1	x	n	x	x	x
CCCCC(=O)NC(=S)NNS(=O)(=O)c1ccccc1	n	n	56.0	n	n	G6PDH counter=n;TbHK1 confirm=n
O=C(c1ccco1)N1CCN(CC(=O)N2CCCc3c2c(=O)oc2ccc(O)cc32)CC1	n	n	n	n	n
CC(C)c1ccc(N(CC(=O)N2CCN(Cc3ccccc3)CC2)S(C)(=O)=O)cc1	x	n	x	x	x
O=c1c2ccc(Cl)cc2[nH]c(=S)n1Cc1cccnc1	n	n	n	n	n
Cc1ccccc1C(=O)/C(C#N)=N/Nc1c(C)n(C)n(-c2ccccc2)c1=O	n	n	53	n	n	G6PDH counter=n;TbHK1 confirm=n
COc1ccc(/C=C/C(=O)N2CCN(C)CC2)cc1S(=O)(=O)N1CCCCC1	n	77	n	n	n
COc1cc(OC)cc(C(=O)NC2CCN(CC(=O)Nc3cccc4ccccc34)CC2)c1	n	n	53	n	n	G6PDH counter=n;TbHK1 confirm=n
OC(COCc1ccccc1)CN1CCCC1 (stereo not drawn)	n	n	60	n	n	G6PDH counter=n;TbHK1 confirm=n
CC1(c2ccc(NC(=O)c3ccccc3F)cc2)CC1(Cl)Cl (stereo not drawn)	x	n	x	x	x
O=C(CN1C(=O)/C(=C2\SC(=S)N(C3CCS(=O)(=O)C3)C2=O)c2ccccc21)Nc1ccccc1 (stereo not drawn)	n	x	n	n	n
COc1ccc(C(=O)N/C(=C\c2cn(S(=O)(=O)N(C)C)c3ccccc23)C(=O)NCCN2CCOCC2)cc1OC	x	n	x	x	x
O=C1/C(=C/C=C/c2ccccc2)Oc2c1ccc(O)c2CN1CCN(CCO)CC1	n	n	n	n	n
CCCc1cc(=O)n2[nH]c(C(F)(F)F)nc2n1	n	u	n	n	n
CCOC(=O)Cc1csc(-n2sc3ccccc3c2=O)n1	x	n	66	n	n	G6PDH counter=n;TbHK1 confirm=69
N=C1C(c2ccccc2)=C(O)CN1c1cccc(S(=O)(=O)NCc2ccco2)c1	n	n	n	n	n
SMILES	Runt-SMMHC FRET	RanGTP-Imp inh	Tb hexokinase	Runt-CBFb FRET	Hck-Nef inh	others
COc1ccccc1/C=C/C=C1\Oc2c(ccc(O)c2CN2CCN(CCO)CC2)C1=O	n	n	n	n	n
CCOc1ccc(NC(=O)CN(C)S(=O)(=O)c2ccc3c(c2)CCC(=O)N3)cc1	60	n	n	n	n
CCc1cc2c(CN3CCN(Cc4ccccc4)CC3)cc(=O)oc2cc1O	x	88	x	x	x
c1ccc(-c2nccc3ccccc23)cc1	x	n	x	x	x
CNC(=O)c1cc2c(=O)n3cccc(C)c3nc2n(C(C)C)c1=N	59.8	183.5	n	n	172.4
Cc1ccc(N=Nc2ccc(O)c3ncccc23)cc1	n	n	81	n	n	G6PDH counter=n;TbHK1 confirm=n
COc1ccccc1OCC(O)CNCc1ccc2c(c1)OCO2 (stereo not drawn)	n	n	n	n	n
CCCc1cc2nnc(SCC(=O)N(C)C3CCCCC3)n2c(N)n1	x	n	x	x	x
CC1(CCC(=O)N2CCCC(Nc3ccc(F)cc3)C2)CC1 (stereo not drawn)	x	n	x	x	x
COC(=O)c1c(N)n(-c2ccc(NC(C)=O)cc2)c2nc3ccccc3nc12	74	n	n	n	n
COCC(=O)Nc1ccc(OC)c(Cl)c1	n	n	n	n	n
Cc1cccc(/N=C/c2c(O)[nH]c3ccccc23)n1	n	n	n	n	n
Cc1cc(C)cc(-n2c(N)c(C(=O)Nc3c(C)n(C)n(-c4ccccc4)c3=O)c3nc4ccccc4nc32)c1	n	n	n	n	54
CCOc1ccc(-n2c(=O)c3c(C)c(C(=O)N(C)C)sc3n(CC(=O)Nc3ccccc3F)c2=O)cc1	n	19	n	n	n
N=c1c(S(=O)(=O)c2ccc(Cl)cc2)cc2c(=O)n3ccccc3nc2n1CC1CCCO1 (stereo not drawn)	x	112.2	x	x	x
COc1ccc(N(C(=O)c2ccc(S(=O)(=O)N3CCCC3)cc2)C2C=CS(=O)(=O)C2)cc1 (stereo not drawn)	x	n	x	x	x
Cc1cccn2c(=O)c3cc(C(=O)NCC4CCCO4)c(=N)n(CCN4CCOCC4)c3nc12 (stereo not drawn)	79	106	n	125	n
CCOc1ccc(C2OC34CCCCC3C(C#N)(C#N)C2(C#N)C(=N)O4)cc1OC (stereo not drawn)	n	45	n	n	n
COc1ccc(C2CC(c3ccccc3)=NN2C(=O)CCC(=O)O)cc1 (stereo not drawn)	x	n	x	x	x
Oc1c(Cl)cc(CN2CCCCC2)c2cccnc12	x	n	x	x	x
COc1ccccc1CNC(=O)c1ccc(OC(C)C)cc1	n	n	n	n	n
CCN(CC)c1ccc2cc(-c3nc4ccccc4[nH]3)c(=O)oc2c1	79	129	68	n	n	G6PDH counter=111;TbHK1 confirm=84
CN1C2=C(C(=O)CC(C)(C)C2)C(c2cccs2)C2=C1CC(C)(C)CC2=O	x	60.5	x	x	x
Cc1nc(C2CC(=O)OC23CCCCC3)cs1 (stereo not drawn)	n	n	n	n	n
O=C(O)CCn1nnc(-c2cccs2)n1	n	n	54	n	n	G6PDH counter=n;TbHK1 confirm=n
SMILES	Runt-SMMHC FRET	RanGTP-Imp inh	Tb hexokinase	Runt-CBFb FRET	Hck-Nef inh	others
CN(C)c1ccc2nc3ccc(=[N+](C)C)cc-3sc2c1	n	x	75	n	n	G6PDH counter=128;TbHK1 confirm=77
O=C(O)C1CC=CCC1C(=O)N1CCN(c2nc(-c3ccccc3)c3ccccc3n2)CC1 (stereo not drawn)	n	n	n	n	n
COc1ccc2nc(N=Nc3ccc(N(C)C)cc3)sc2c1	n	x	n	n	n
CCOc1ccccc1NC(=O)C(OC(=O)c1ccccc1O)c1ccccc1 (stereo not drawn)	n	n	n	n	n
CCN1CCN(Cc2c(O)ccc3c2O/C(=C\C=C\c2ccccc2)C3=O)CC1	n	n	n	n	n
CCCCn1c(N)c(N(CC(C)C)C(=O)C(C)SCc2nc3sc(C)c(C)c3c(=O)[nH]2)c(=O)[nH]c1=O (stereo not drawn)	x	n	x	x	x
O=[N+]([O-])c1ccc(O)c(N=Cc2sc3ccccc3c2O)c1	n	38	n	n	n
CCOC(=O)C(C)On1c(-n2nc(C)cc2C)nc2ccccc2c1=O (stereo not drawn)	x	n	x	x	x
